Measured values taken from ChEMBL document CHEMBL4138205, “Oxazole-Containing Diterpenoids from Cell Cultures of Salvia miltiorrhiza and Their Anti-HIV-1 Activities” (J Nat Prod, 2017).
Active and inactive are the calls of the source. No cut-off for these calls is given here.

Legend:
[1] = system: Human immunodeficiency virus 1; experiment: Antiviral activity against wild-type VSV-G pseudotyped HIV1 infected in HEK293 cells assessed as time of 50% failure at 1 uM measured at 48 hrs post infection by luciferase reporter gene assay; assay type: functional
Procedure, shortened: (§1)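 Time-of-addition: HEK 293T infected with VSV-G/HIV-1, then compounds added at successive time points after infection (test compound final 0.1 μM; AZT, EFV, RAL final 1 μM); lysate luciferase read at 48 h postinfection; infectivity (%) versus untreated control.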

[2] = system: Human immunodeficiency virus 1; experiment: Antiviral activity against HIV1 pNL4-3 infected in HEK293 cells assessed as reduction in viral transcription by measuring decrease in luciferase activity at 1 uM after 20 hrs by luciferase reporter gene assay; assay type: functional, organism-based
Procedure, shortened: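 HEK 293T cells transiently transfected with the pNL4-3.luc.R−E− HIV-1 reporter plasmid (luciferase gene) for 4 h. The test compound was then added at 0.001−1 μM final and incubated for an additional 20 h. Luciferase activity was read 24 h post-transfection as a measure of viral gene expression; n = 2.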

[3] = system: Human immunodeficiency virus 1; experiment: Antiviral activity against wild-type VSV-G pseudotyped HIV1 infected in HEK293 cells at 10 uM pretreated for 15 mins followed by viral infection measured after 48 hrs by luciferase reporter gene assay relative to control; assay type: functional; conditions: Human immunodeficiency virus 1, HEK293
Procedure, shortened: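 Single-concentration screen: compound at final 10 μM added to HEK 293T cells 15 min before VSV-G/HIV-1 infection; cell lysate luciferase measured 48 h postinfection and infectivity expressed relative to equal-volume DMSO solvent control.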

[4] = system: Human immunodeficiency virus 1; experiment: Antiviral activity against wild-type VSV-G pseudotyped HIV1 infected in HEK293 cells pretreated for 15 mins followed by viral infection measured after 48 hrs by luciferase reporter gene assay; assay type: functional, organism-based; conditions: Human immunodeficiency virus 1, HEK293
Murine leukemia virus = experiment: Antiviral activity against wild-type VSV-G pseudotyped MLV infected in HEK293 cells pretreated for 15 mins followed by viral infection measured after 48 hrs by luciferase reporter gene assay; assay type: functional, organism-based
[5] = system: Human immunodeficiency virus 1; experiment: Antiviral activity against VSV-G pseudotyped HIV1 infected in human MT2 cells pretreated for 15 mins followed by viral infection measured after 48 hrs by luciferase reporter gene assay; assay type: functional, organism-based; conditions: Human immunodeficiency virus 1, MT2
[6] = system: Human immunodeficiency virus 1; experiment: Antiviral activity against HIV1 NL4-3 infected in human MT2 cells measured after 72 hrs post infection by fluorAce beta-galactosidase reporter gene assay; assay type: functional, organism-based; conditions: Human immunodeficiency virus 1, NL4-3, MT2, 72 h
Procedure, shortened: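 MT-2 cells (RPMI 1640, 10% FBS) in 384-well format infected with HIV-1 NL4-3 carrying a β-galactosidase reporter at MOI 0.01; compounds added in DMSO; β-Gal expression read at 72 h postinfection by FluorAce β-Gal reporter assay; n = 2.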

[7] = system: Human immunodeficiency virus 1; experiment: Antiviral activity against wild-type VSV-G pseudotyped HIV1 infected in HEK293 cells assessed as time of 50% failure at 0.1 uM measured at 48 hrs post infection by luciferase reporter gene assay; assay type: functional; procedure, shortened: as §1
[8] = system: Human immunodeficiency virus 1; experiment: Antiviral activity against HIV1 pNL4-3 infected in HEK293 cells assessed as reduction in viral transcription by measuring decrease in luciferase activity after 20 hrs by luciferase reporter gene assay; assay type: functional, organism-based
Procedure, shortened: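 HEK 293T transiently transfected with pNL4-3.luc.R−E− for 4 h, then treated with compound (0.001−1 μM range; AZT, EFV, RAL 1 μM) for a further 20 h; luciferase activity then measured as read-out of viral gene expression; n = 2.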

HEK293 = experiment: Effect on renilla luciferase expression in HEK293 cells up to 1 uM after 24 hrs by luciferase reporter gene assay; assay type: ADME, cell-based; conditions: human, hek293, 24 h
Procedure, shortened: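 A plasmid encoding Renilla luciferase (pSV40-Renilla) was transiently transfected into HEK 293T cells for 4 h. Cells were then cultured with the test compound at the indicated concentrations, and Renilla luciferase activity in cell lysates was measured 24 h post-transfection as a control for gene translation; n = 2.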

[9] = system: Human immunodeficiency virus 1; experiment: Antiviral activity against HIV1 infected in HEK293 cells assessed as inhibition of basal LTR transcription after 48 hrs by dual-luciferase reporter gene assay; assay type: functional, organism-based
Procedure, shortened: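 HEK 293T cotransfected 4 h with 100 ng pLTR-Luc and 2 ng pSV40-Renilla (no Tat), then compound added; firefly and Renilla luciferase in lysates measured 48 h post-transfection by dual-luciferase assay; n = 2.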

[10] = biological target: T1, Protein Tat (Human immunodeficiency virus type 1 group M subtype B (isolate HXB2)(HIV-1)) (UniProt P04608); experiment: Inhibition of HIV1 Tat-mediated LTR transcriptional activity expressed in HEK293 cells after 48 hrs by dual-luciferase reporter gene assay; assay type: cell-based; conditions: Human immunodeficiency virus 1
T1 sequence (whole entry): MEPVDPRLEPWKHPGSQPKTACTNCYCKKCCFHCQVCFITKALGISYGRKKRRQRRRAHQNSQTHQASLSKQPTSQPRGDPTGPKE
Procedure, shortened: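 HEK 293T cotransfected 4 h with 100 ng pLTR-Luc, 70 ng pcDNA3.1-Tat and 2 ng pSV40-Renilla, then cultured with compound; lysate luciferase activities read 48 h post-transfection by dual-luciferase assay; n = 2.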

**Q.** For `Cc1nnc(C(=O)NC(C)(C)c2nc(C(=O)NCc3ccc(F)cc3)c(O)c(=O)n2C)o1` [RALTEGRAVIR], which FT50 [1] is on record?
**A.** 12 h

**Q.** And the Activity [2]?
**A.** inactive

**Q.** For `Cc1nc2c(o1)c1c(c3ccc4c(C)cccc4c32)OC[C@@H]1C`, which inhibition at 10 µM [3] is on record?
**A.** 2.82%

**Q.** For `Cc1nc2c(o1)c1c(C)coc1c1ccc3c(C)cccc3c12`, which inhibition at 10 µM [3] is on record?
**A.** 17.4%

**Q.** With `Cc1cn([C@H]2C[C@H](N=[N+]=[N-])[C@@H](CO)O2)c(=O)[nH]c1=O` [ZIDOVUDINE] as the compound, how does the FT50 [1] read?
**A.** 7.7 h

**Q.** What about the Activity [2] of the same compound?
**A.** inactive

**Q.** With `C[C@H]1COc2c1c1ocnc1c1c3c(ccc21)C(C)(C)CCC3` as the compound, how does the inhibition at 10 µM [3] read?
**A.** 18.7%

**Q.** Which results are given for `Cc1cccc2c1ccc1c3c(c4oc(Cc5ccccc5)nc4c12)[C@@H](C)CO3`?
**A.** inhibition at 10 µM [3]: 62.1%; IC50 [4]: 1200 nM

**Q.** How did the inhibition at 10 µM [3] turn out when `Cc1nc2c(o1)c1c(c3ccc4c(c32)CCCC4(C)C)OC[C@@H]1C` was run?
**A.** 18.3%

**Q.** `Cc1nc2c3c(c4ccc5c(c4c2o1)CCCC5(C)C)OC[C@@H]3C` was tested. Which inhibition at 10 µM [3] did it give?
**A.** 11.2%

**Q.** With `O=C1Nc2ccc(Cl)cc2[C@@](C#CC2CC2)(C(F)(F)F)O1` [EFAVIRENZ] as the compound, how does the inhibition at 10 µM [3] read?
**A.** 100%

**Q.** And the IC50 (Murine leukemia virus)?
**A.** > 10000 nM

**Q.** And the FT50 [1]?
**A.** 10.1 h

**Q.** What about the Activity [2] of the same compound?
**A.** inactive

**Q.** How did the inhibition at 10 µM [3] turn out when `Cc1cccc2c1ccc1c3c(c4ocnc4c12)[C@@H](C)CO3` was run?
**A.** 76.7%

**Q.** What about the IC50 [4] of the same compound?
**A.** 30 nM

**Q.** What about the IC50 [5] of the same compound?
**A.** 30 nM

**Q.** And the IC50 [6]?
**A.** 5400 nM

**Q.** What about the IC50 (Murine leukemia virus) of the same compound?
**A.** 150 nM

**Q.** What about the FT50 [7] of the same compound?
**A.** <=20 hr

**Q.** And the Activity [8]?
**A.** Dose-dependent effect

**Q.** What about the Activity (HEK293) of the same compound?
**A.** Non-Toxic

**Q.** What about the inhibition [9] of the same compound?
**A.** Dose-dependent effect

**Q.** What about the inhibition [10] of the same compound?
**A.** Dose-dependent effect
